Active and inactive are the calls of the source. The calls are words filed in the database; no cut-off is given here.
Key:
L1210 [1] = assay: Antitumor activity against mouse L1210 cells allografted in BDF/1 mouse assessed as mouse survival at 600 mg/kg, ip qd treated 24 hrs after tumor implantation relative to control; type: functional; details: route intraperitoneal
Method in brief: (§1)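 Female BDF1 mice, 6–8 per group, were inoculated ip with 1×10^5 viable L1210 cells. Drug was given ip once daily on days 1–5, starting 24 h after implant, in freshly prepared isotonic sterile saline. Controls received 0.2 mL saline. Read-outs were survivors (cures) and T/C, with survivors excluded from T/C. P values came from the Wilcoxon nonparametric method.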

L1210 [2] = assay: Antitumor activity against mouse L1210 cells allografted in BDF/1 mouse assessed as tumor weight reduction on day 5 at 600 mg/kg, ip qd treated 24 hrs after tumor implantation relative to control; type: functional, organism-based; design: dose 600 mg/kg
Human alphaherpesvirus 1 [3] = assay: Antiviral activity against Herpes simplex virus type 1 infected in human KB cells assessed as inhibition of virus-induced cytopathic effect after 72 hrs by microscopically; type: functional, organism-based
Method in brief: (§2)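 KB monolayers (18-24 h) were exposed to about 320 CCID50 of virus, with compound added within 15 min. CPE (0-4) and cytotoxicity were scored microscopically after 72 h at 37 °C. Virus rating was the summed (virus control − treated) CPE across drug levels, halved at partially toxic levels. Ratings: 0.5 slight/none, 0.5-0.9 moderate, 1.0 marked.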

KB [4] = assay: Antiviral activity against Myxoma virus infected in human KB cells assessed as inhibition of virus-induced cytopathic effect after 72 hrs by microscopically; type: functional, cell-based; method in brief: as §2
Human alphaherpesvirus 1 [5] = assay: Antiviral activity against Herpes simplex virus type 1 infected in Swiss albino mouse assessed as increase in mouse survival at 0.033 mg/kg, ic single dose after 6 hrs of infection relative to control; type: functional; details: Human alphaherpesvirus 1, 6 h
Method in brief: (§3)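 Swiss albino mice, six per group, were infected intracerebrally with HSV-1 at about 10 LD50. Six hours later each received a single ic drug injection in Hank's balanced salt solution. Controls received the same volume of Hank's solution alone. Efficacy was the increase in number of survivors versus controls.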

L1210 [6] = assay: Antitumor activity against mouse L1210 cells allografted in BDF/1 mouse assessed as mouse survival upto 60 days at 600 mg/kg, ip qd treated 24 hrs after tumor implantation relative to control; type: functional; method in brief: as §1
Human alphaherpesvirus 1 [7] = assay: Antiviral activity against Herpes simplex virus type 1 infected in Swiss albino mouse assessed as increase in mouse survival at 0.14 mg/kg, ic single dose after 6 hrs of infection relative to control; type: functional; details: Human alphaherpesvirus 1, 6 h; method in brief: as §3
L1210 [8] = assay: Antitumor activity against mouse L1210 cells allografted in BDF/1 mouse assessed as […] at 600 mg/kg, ip qd treated 24 hrs after tumor implantation relative to control; type: functional; details: route intraperitoneal; method in brief: as §1
Vaccinia virus = assay: Antiviral activity against Vaccinia virus infected in human KB cells assessed as inhibition of virus-induced cytopathic effect after 72 hrs by microscopically; type: functional, organism-based; details: Orthopoxvirus vaccinia
KB [9] = assay: Antiviral activity against rhinovirus type 13 infected in human KB cells assessed as inhibition of virus-induced cytopathic effect after 72 hrs by microscopically; type: functional, cell-based; details: Human rhinovirus A13; method in brief: as §2
Suid alphaherpesvirus 1 = assay: Antiviral activity against Pseudorabies virus infected in human KB cells assessed as inhibition of virus-induced cytopathic effect after 72 hrs by microscopically; type: functional, organism-based
L1210 [10] = assay: Antitumor activity against mouse L1210 cells allografted DBA/2 mouse assessed as increase in life span; type: functional
L1210 [11] = assay: Antitumor activity against mouse L1210 cells allografted in BDF/1 mouse assessed as mouse survival at 400 mg/kg, ip qd treated 24 hrs after tumor implantation relative to control; type: functional; details: route intraperitoneal; method in brief: as §1
L1210 [12] = assay: Antitumor activity against mouse L1210 cells allografted in BDF/1 mouse assessed as mouse survival upto 60 days at 400 mg/kg, ip qd treated 24 hrs after tumor implantation relative to control; type: functional, organism-based; design: dose 400 mg/kg
Method in brief: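 BDF1 female mice, six to eight per group, inoculated ip with 1×10^5 viable L1210 cells. Drug was given ip once daily on days 1-5, starting 24 h after implant, in freshly prepared isotonic sterile saline. Controls received 0.2 mL saline. Read-out was survivors (cures) and T/C excluding survivors. P was derived by the Wilcoxon nonparametric method.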

L1210 [13] = assay: Antitumor activity against mouse L1210 cells allografted in BDF/1 mouse assessed as tumor weight reduction on day 5 at 400 mg/kg, ip qd treated 24 hrs after tumor implantation relative to control; type: functional, organism-based; design: dose 400 mg/kg
L1210 [14] = assay: Antitumor activity against mouse L1210 cells allografted in BDF/1 mouse assessed as increase in life span at 600 mg/kg, ip qd treated 24 hrs after tumor implantation relative to control; type: functional; details: route intraperitoneal; method in brief: as §1

Row | Structure (SMILES) | Survival (L1210 [1]) [days] | inhibition (L1210 [2]) | inhibition (Human alphaherpesvirus 1 [3]) | inhibition (KB [4]) | survival at 0.033 mg/kg (Human alphaherpesvirus 1 [5]) [%] | survival at 0.14 mg/kg (Human alphaherpesvirus 1 [7]) [%] | T/C (L1210 [8]) | inhibition (Vaccinia virus) | inhibition (KB [9]) | inhibition (Suid alphaherpesvirus 1) | further results
1 | N=c1ccn2c(n1)O[C@@H]1[C@H](OP(=O)(O)O)[C@@H](CO)O[C@H]12 | 17.5 | Active | Active | Active | 0 | 40 | 2.07 | Active | Active | Active | Activity (L1210 [6]): inactive
2 | Nc1ccn([C@@H]2O[C@H](CO)[C@@H](OP(=O)(O)O)[C@@H]2O)c(=O)n1 |  |  | Active | Active |  |  |  | Active | Active | Active | 
3 | N=c1ccn2c(n1)O[C@@H]1[C@H](O)[C@@H](CO)O[C@H]12 | 24 | Active |  |  |  |  | 2.81 |  |  |  | Activity (L1210 [6]): inactive
4 | N=c1nc2n(cc1F)[C@@H]1O[C@H](CO)[C@@H](O)[C@H]1O2 |  |  |  |  |  |  |  |  |  |  | Activity (L1210 [10]): 80%
5 | N=c1ccn([C@@H]2O[C@H](CO)[C@@H](O)[C@@H]2O)c(N)n1 |  |  | Active | Active |  |  |  | Active |  | Active | Survival (L1210 [11]): 60 days; Activity (L1210 [12]): Active; inhibition (L1210 [13]): Active
6 | N=c1ccn([C@@H]2O[C@H](CO)[C@@H](OP(=O)(O)O)[C@@H]2O)c(N)n1 | 22.5 | Active | Active | Active | 0 | 50 | 2.44 | Active | inactive | Active | Activity (L1210 [14]): 144%; survival at 600 mg/kg (L1210 [6]; route intraperitoneal): 33%
7 | Nc1ccn([C@@H]2O[C@H](CO)[C@@H](O)[C@@H]2O)c(=O)n1 [CYTARABINE] |  |  | Active | Active | 0 | 40 |  | Active |  | Active | 
8 | N=c1nc(N)n([C@@H]2O[C@H](CO)[C@@H](OP(=O)(O)O)[C@@H]2O)cc1F |  |  | Active | Active |  |  |  | Active | inactive | Active | 
9 | N=c1nc2n(cc1F)[C@@H]1O[C@H](CO)[C@@H](OP(=O)(O)O)[C@H]1O2 |  |  | Active |  |  |  |  |  |  |  | 

Reference: ChEMBL document CHEMBL3227966, “Synthesis and antitumor and antiviral activities of 1-beta-D-arabinofuranosyl-2-amino-1,4(2H)-iminopyrimidine and its derivatives” (1979)
